26 molecules from ChEMBL document CHEMBL1131255, “Benzylimidazolines as h5-HT1B/1D serotonin receptor ligands: a structure-affinity investigation” (J Med Chem, 1998) can be followed below.

The target in assay [1] is T1, 5-hydroxytryptamine receptor 1B (Homo sapiens, UniProt P28222). Briefly: Binding affinity towards human 5-hydroxytryptamine 1B receptor using [3H]5-HT trifluoroacetate as radioligand. In a few lines:
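Membrane homogenate (0.1 mg protein/well) incubated in triplicate with [3H]-5-HT (2.5 nM final) in 50 mM Tris, 10 mM MgSO4, 0.5 mM EDTA, 10 µM pargyline, 0.1% ascorbic acid, pH 7.4. Incubation 60 min at room temperature. Nonspecific binding defined with 20 µM 5-HT. Filtration over GF/B, scintillation counting.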

Assay [2] concerns the target T2, 5-hydroxytryptamine receptor 1D (Homo sapiens, UniProt P28221). The experiment in a line: Binding affinity towards human 5-hydroxytryptamine 1D receptor using [3H]5-HT trifluoroacetate as radioligand.
Assay [3] has as its target T1, 5-hydroxytryptamine receptor 1B. Briefly: Adenyl cyclase activity was expressed as percent forskolin response against 5-hydroxytryptamine 1B receptor at concentration 1 uM. Type of assay: functional. Put shortly: (§1)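 Agonist test in CHO Pro 5 cells stably transfected with human h5-HT1B or h5-HT1D receptors. Compound added to culture medium with 10 µM forskolin and 0.5 mM IBMX, 30 min at 37 °C. Stopped with cold ethanolic 5 mM EDTA (2:1 v/v) to extract cAMP. cAMP measured by enzyme immunoassay; mean ± SEM from three or more experiments.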

Assay [4] shares this target. The experiment in a line: Adenyl cyclase activity was expressed as percent forskolin response against 5-hydroxytryptamine 1B receptor at concentration 10 uM. In kind it is functional. In a few lines:
as §1

In assay [5] the target is T2, 5-hydroxytryptamine receptor 1D. Briefly: Adenyl cyclase activity was expressed as percent forskolin response against 5-hydroxytryptamine 1D receptor at concentration 1 uM. Type of assay: functional. Put shortly:
as §1

The target is the same in assay [6]. The experiment in a line: Adenyl cyclase activity was expressed as percent forskolin response against 5-hydroxytryptamine 1D receptor at concentration 10 uM. Type of assay: functional. In a few lines:
as §1

Assay [7] addresses Serotonin 1 receptors; 5-HT1B & 5-HT1D (Homo sapiens) (UniProt P28222+P28221). Briefly: Binding Selectivity was determined [Selectivity = Ki against h5-HT1B receptor / Ki against h5-HT1D receptor]. Type of assay: protein assay.
Assay [8] deals with T3, Adrenergic receptor alpha-2 (Homo sapiens, UniProt P08913+P18825+P18089).
T3 sequence (P08913 whole entry): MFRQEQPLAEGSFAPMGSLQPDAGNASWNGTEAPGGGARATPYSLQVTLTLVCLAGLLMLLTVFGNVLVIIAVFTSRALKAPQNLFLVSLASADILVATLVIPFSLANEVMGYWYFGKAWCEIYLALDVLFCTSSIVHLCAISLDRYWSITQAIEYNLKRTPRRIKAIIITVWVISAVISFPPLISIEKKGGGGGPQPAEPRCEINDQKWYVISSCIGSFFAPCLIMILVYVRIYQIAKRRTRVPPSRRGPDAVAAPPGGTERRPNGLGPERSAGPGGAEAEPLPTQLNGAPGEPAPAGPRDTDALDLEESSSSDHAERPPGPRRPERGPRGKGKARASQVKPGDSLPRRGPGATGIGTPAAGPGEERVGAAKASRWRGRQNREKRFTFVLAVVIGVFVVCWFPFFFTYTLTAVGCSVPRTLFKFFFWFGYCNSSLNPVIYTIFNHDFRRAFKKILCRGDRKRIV
T3 sequence (P18825 whole entry): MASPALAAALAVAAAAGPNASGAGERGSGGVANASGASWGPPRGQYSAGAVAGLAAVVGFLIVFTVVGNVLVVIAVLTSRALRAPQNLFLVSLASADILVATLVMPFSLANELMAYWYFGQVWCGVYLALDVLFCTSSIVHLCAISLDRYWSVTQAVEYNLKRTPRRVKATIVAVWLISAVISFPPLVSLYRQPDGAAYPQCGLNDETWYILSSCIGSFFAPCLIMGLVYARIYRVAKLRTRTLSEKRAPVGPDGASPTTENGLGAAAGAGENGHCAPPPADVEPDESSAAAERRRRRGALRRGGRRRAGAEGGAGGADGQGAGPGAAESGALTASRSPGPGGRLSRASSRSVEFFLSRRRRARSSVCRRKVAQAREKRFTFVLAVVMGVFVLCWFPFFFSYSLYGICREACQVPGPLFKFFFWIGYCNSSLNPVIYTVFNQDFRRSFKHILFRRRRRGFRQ
T3 sequence (P18089 whole entry): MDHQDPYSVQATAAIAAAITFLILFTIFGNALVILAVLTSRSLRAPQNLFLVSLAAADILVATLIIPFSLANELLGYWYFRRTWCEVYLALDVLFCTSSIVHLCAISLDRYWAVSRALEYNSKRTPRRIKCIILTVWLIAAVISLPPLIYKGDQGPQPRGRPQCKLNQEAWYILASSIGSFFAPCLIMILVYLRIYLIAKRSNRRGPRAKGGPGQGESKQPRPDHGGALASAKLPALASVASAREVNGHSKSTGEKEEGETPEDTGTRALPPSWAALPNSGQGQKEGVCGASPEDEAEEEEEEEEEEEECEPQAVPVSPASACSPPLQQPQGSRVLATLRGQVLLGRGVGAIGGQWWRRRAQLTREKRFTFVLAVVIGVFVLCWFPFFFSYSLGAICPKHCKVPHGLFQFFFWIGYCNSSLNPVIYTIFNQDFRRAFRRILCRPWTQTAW
Briefly: Binding affinity towards Alpha-2 adrenergic receptor. In kind it is protein assay.

The target of assay [9] is Adrenergic receptor alpha. The experiment in a line: Binding affinity towards Alpha-1 adrenergic receptor. In kind it is protein assay, Canis lupus familiaris.
Assay [10] in a line: Tested for 5-hydroxytryptamine 1D like receptor-mediated vascular effect in rabbit saphenous vein (RSV).

T1 sequence (P28222 whole entry): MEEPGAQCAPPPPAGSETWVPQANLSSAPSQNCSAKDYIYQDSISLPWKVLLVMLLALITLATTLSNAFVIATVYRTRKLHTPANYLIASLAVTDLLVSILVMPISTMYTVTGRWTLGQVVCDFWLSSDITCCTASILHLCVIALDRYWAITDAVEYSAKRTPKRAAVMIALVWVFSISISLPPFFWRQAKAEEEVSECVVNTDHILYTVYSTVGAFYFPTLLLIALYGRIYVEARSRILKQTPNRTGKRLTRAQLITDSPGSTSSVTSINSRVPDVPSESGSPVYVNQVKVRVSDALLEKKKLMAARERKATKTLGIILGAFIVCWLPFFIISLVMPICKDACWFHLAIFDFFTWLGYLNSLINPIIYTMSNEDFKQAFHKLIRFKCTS
T2 sequence (P28221 whole entry): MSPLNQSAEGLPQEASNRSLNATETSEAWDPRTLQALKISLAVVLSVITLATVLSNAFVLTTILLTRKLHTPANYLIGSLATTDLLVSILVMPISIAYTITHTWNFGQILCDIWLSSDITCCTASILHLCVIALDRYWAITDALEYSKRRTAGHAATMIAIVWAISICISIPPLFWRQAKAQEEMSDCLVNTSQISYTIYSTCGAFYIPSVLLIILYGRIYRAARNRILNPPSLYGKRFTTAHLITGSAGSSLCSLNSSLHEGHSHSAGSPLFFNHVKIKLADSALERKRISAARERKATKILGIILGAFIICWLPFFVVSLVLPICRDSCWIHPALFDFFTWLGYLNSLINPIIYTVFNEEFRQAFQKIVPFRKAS

As usually defined, the Ki is a measure of affinity in units of concentration, obtained from inhibition or displacement. A lower Ki goes with a stronger hold on the target. Turning to `CN1CCN=C1Cc1ccccc1`, the Ki in assay [1] is greater than 10 µM.
As for `c1ccc(-c2ccc(CC3=NCCN3)cc2)cc1`, the Ki in assay [1] and in [2] was greater than 10 µM each time.
Turning to `Cc1cc(C(C)(C)C)c(O)c(C)c1CC1=NCCN1` [OXYMETAZOLINE], the Response amounted to 57% in assay [3], 40% in [4], 40% in assay [5] and 35% in [6]. In [1], this molecule had a Ki of 0.0003 µM.
Regarding `Cc1cc(Br)cc(C)c1CC1=NCCN1`, the Selectivity in [7] is 21.
Turning to `Oc1cccc(CC2=NCCN2)c1`, the Ki was 3.74 µM in assay [1] and greater than 10 µM in assay [2]. Also, the Selectivity in assay [7] was less than 1.
As to `CCc1ccc(CC2=NCCN2)cc1`, the Ki in [1] and in [2] was greater than 10 µM each time.
With `CCCCc1ccc(CC2=NCCN2)cc1`, the Ki was greater than 10 µM in assay [1] and 2.52 µM in [2]. The Selectivity in assay [7] was greater than 4.
On the same counts, the results for `Cc1ccc(CC2=NCCN2)c(C)c1O` are 2 µM, 1.9 µM and 1.
For orientation: EC50 means the concentration needed to bring the measured effect to its halfway point. Regarding `Cc1cc(C(C)C)cc(C)c1CC1=NCCN1`, the Response turned out to be 53% in assay [3], 56% in [4], 34% in assay [5] and 34% in assay [6]. In addition, the figures for the Ki in assay [8], in [9] and in [2] were greater than 0.5 µM, 0.065 µM and 0.0011 µM, respectively. The Selectivity in [7] came out at 34. In addition, in [10], the response was half-maximal at 0.138 µM (EC50).
With `Cc1cccc(C)c1CC1=NCCN1`, the figures for the Ki in [1] and in assay [2] were greater than 10 µM and 2.21 µM, respectively. In addition, the Selectivity in assay [7] was greater than 4.
As to `Cc1cc(C(C)(C)C)cc(C)c1CC1=NCCN1` [XYLOMETAZOLINE], the Response is 51% in [3], 64% in assay [4], 38% in assay [5] and 41% in [6]. Moreover, the Ki was 0.014 µM in assay [1], greater than 0.5 µM in assay [8] and 0.091 µM in [9].
Regarding `CCCc1ccc(CC2=NCCN2)cc1`, the Ki was greater than 10 µM in [1] and 2.38 µM in [2]. Also, the Selectivity in [7] is greater than 4.
Take `Cc1cc(C(C)(C)C)ccc1CC1=NCCN1`: the Response amounted to 63% in assay [3], 58% in assay [4], 51% in [5] and 50% in assay [6]. Besides, the Ki was greater than 0.5 µM in assay [8] and 0.154 µM in assay [9]. The same molecule gave a Selectivity in assay [7] of 105. For the same molecule, in assay [10], the EC50 is 1.67 µM.
In assay [1], `COc1cccc(CC2=NCCN2)c1` displayed a Ki of 1.63 µM.
For `Cc1ccc(O)c(C)c1CC1=NCCN1`, the Ki in assay [1] worked out at 5.79 µM; in assay [2], 1.03 µM. The same molecule displayed a Selectivity in [7] of 6.
Take `Cc1cc(C(C)(C)C)cc(C)c1CCN`: the results for the Ki in assay [1] and in assay [2] were greater than 10 µM and 1.36 µM, respectively.
On the same counts, the results for `Nc1ccc(CC2=NCCN2)cc1` are greater than 10 µM and greater than 10 µM.
With `CC(C)(C)c1ccc(CC2=NCCN2)cc1`, the Response in [3] was 99%; in assay [4], 86%; in assay [5] it was 69%; in assay [6] it was 65%. Moreover, the Ki in [1] is 6.83 µM; in assay [8], 1.12 µM; in assay [9], 2.625 µM. The Selectivity in assay [7] amounted to 65. The EC50 in assay [10] is greater than 10 µM.
`CNCCc1c(C)cc(C(C)(C)C)cc1C`: the Ki is greater than 10 µM in assay [1] and greater than 5 µM in assay [2].
Regarding `O=[N+]([O-])c1ccc(CC2=NCCN2)cc1`, the Ki in assay [1] and in assay [2] was greater than 10 µM in each case.
Turning to `Cc1cc(C(C)(C)C)cc(C)c1CC1=NCCN1C`, the Ki in [1] is greater than 5 µM.
As to `Cc1cc(C)c(CC2=NCCN2)c(C)c1`, the Response in assay [3] is 49%; in [4] it was 52%; in assay [5], 23%; in assay [6], 49%. The molecule further registered a Selectivity in [7] of 48. In assay [2], this molecule returned an inhibitory constant (Ki) of 0.072 µM. Further, a half-maximal effect in assay [10] (EC50) was put at 0.15 µM.
Take `CC(C)c1ccc(CC2=NCCN2)cc1`: the Selectivity in assay [7] is 8.
Turning to `c1ccc(CC2=NCCN2)cc1` [TOLAZOLINE], the Ki in assay [1] and in [2] was greater than 10 µM throughout.
As to `Brc1ccc(CC2=NCCN2)cc1`, the Ki is greater than 10 µM in assay [1] and 4.39 µM in [2]. In addition, the Selectivity in assay [7] is greater than 2.
In the case of `Cc1ccc(CC2=NCCN2)c(C)c1OCc1ccccc1`, the Ki was found to be 3.87 µM in [1] and 1.1 µM in assay [2]. In assay [7], this molecule came in with a Selectivity of 4.
